# Activity calls are given as the source filed them. The calls are words filed in the database; no cut-off is given here.
# Columns and labels:
# [1] = Antioxidant activity in mouse BNL-CL2 cells assessed as inhibition of H2O2-induced ROS production at 20 ug/ml by DCFHDA assay; format: functional; settings: BNL CL.2, values are per cent of control
# In short: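 BNLCL2 cells (1 × 10^5 cells/mL) exposed 24 h to 20 µg/mL agent. Detached, washed, loaded with 10 µM DCFH-DA in PBS for 30 min at 37 °C, then stimulated with 0.1 mM H2O2 for 30 min at 37 °C. DCF fluorescence read at ex 504/em 524 nm against H2O2-treated cells. Independent triplicates.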
# [2] = tested on: Radical scavenging activity; test: Antioxidant activity assessed as DPPH radical scavenging activity at 1 ug/ml after 30 mins; format: functional
# In short: (§1)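 Sample (100 µL) added to 900 µL of 0.1 mM ethanolic DPPH and kept 30 min in the dark, then A517 read. Scavenging (%) = (1 − Asample/Acontrol) × 100. Control lacks test agent; ascorbic acid used as standard. EC50 estimated from the % inhibition versus concentration plot; mean ± SD, n = 3.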
# [3] = tested on: Radical scavenging activity; test: Antioxidant activity assessed as DPPH radical scavenging activity at 5 ug/ml after 30 mins; format: functional; in short: as §1
# [4] = tested on: Radical scavenging activity; test: Antioxidant activity assessed as DPPH radical scavenging activity at 10 ug/ml after 30 mins; format: functional; in short: as §1
# [5] = tested on: Radical scavenging activity; test: Antioxidant activity assessed as DPPH radical scavenging activity at 20 ug/ml after 30 mins; format: functional; in short: as §1
# [6] = tested on: Radical scavenging activity; test: Antioxidant activity assessed as DPPH radical scavenging activity at 100 ug/ml after 30 mins; format: functional; in short: as §1
# [7] = tested on: Radical scavenging activity; test: Antioxidant activity assessed as DPPH radical scavenging activity after 30 mins; format: functional; in short: as §1
# [8] = Antioxidant activity assessed as trolox equivalent of ABTS radical scavenging activity after 12 to 16 hrs; format: functional
# In short: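 ABTS (7 mM) oxidized with 2.45 mM potassium persulfate (final) in the dark at room temperature for 12–16 h. Diluted with ethanol to A734 0.70 ± 0.02 at 30 °C. 0.1 mL sample added to 2.9 mL, 20 min at 30 °C, A734 read. TEAC reported as mg Trolox/g, from the concentration giving the same absorbance change as 1 mg Trolox.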
# [9] = Antioxidant activity assessed as reducing capacity of the compound up to 100 ug/ml after 20 mins; format: functional
# In short: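 Sample (0.2 mL; 0, 1, 5, 10, 20, 100 µg/mL) mixed with sodium phosphate buffer pH 6.6 and 1% potassium ferricyanide, 50 °C for 20 min. 10% TCA added, centrifuged at 10000g for 10 min. Upper layer mixed with water and 0.1% FeCl3. A700 taken directly as reducing power; ascorbic acid standard; mean ± SD, n = 3.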
# [10] = Antioxidant activity assessed as ferrous ion chelating effect after 10 mins; format: functional
# In short: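 Ferrozine method. 10 µL sample with 20 µL of 2 mM FeCl2 for 5 min, then 40 µL of 5 mM ferrozine added and volume brought to 1 mL with water. Shaken and held 10 min at room temperature, A562 read. EDTA as positive control. Chelation (%) = (1 − Asample/Acontrol) × 100.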
# [11] = Antioxidant activity assessed as inhibition of Fe2+/ascorbate-induced lipid peroxidation by TBA assay; format: functional
# In short: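 Commercial liposomes (225–250 nm) with 10 mM FeSO4 and 10 mM ascorbic acid (11 µL each) plus compound in 50 mM sodium phosphate buffer pH 7.4, 2.5 mL final volume, 37 °C for 1 h. Stopped with TBA/TCA and EDTA, then heated at 100 °C for 20 min. Centrifuged and MDA adduct read at A532. Four replicates; inhibition (%) = (1 − Asample/Acontrol) × 100.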
# Liver [12] = test: Antioxidant activity in mouse liver assessed as inhibition of Fe2+/ascorbate-induced lipid peroxidation up to 20 ug/ml by TBARS assay relative to control; format: functional, tissue-based
# In short: (§2)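 Male ICR mice, 7 weeks, 30–35 g. Liver or brain homogenized 1:1 (w/v) in ice-cold 40 mM Tris-HCl pH 7.4 and spun at 3000g. Supernatant incubated with sample (20 or 100 µg/mL), 10 µM FeSO4 and 0.1 mM ascorbic acid, 37 °C for 1 h. TCA then TBA added, 80 °C for 20 min, A532 of MDA-TBA read with MDA standard; % inhibition versus control.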
# Liver [13] = test: Antioxidant activity in mouse liver assessed as inhibition of Fe2+/ascorbate-induced lipid peroxidation up to 100 ug/ml by TBARS assay relative to control; format: functional, tissue-based; in short: as §2
# B16 [14] = test: Cytotoxicity against mouse B16 cells up to 100 ug/ml after 72 hrs by MTT assay; format: cell-based; settings: b16, 72 h
# In short: (§3)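 B16 or Hs68 cells (1 × 10^4/well) seeded ≥24 h in DMEM with 10% FBS, then treated 72 h with 0, 5, 10, 20, 50, 100 µg/mL. MTT (0.5 mg/mL) for 4 h, formazan dissolved in DMSO, A570 read. Viability given as % of 0.1% DMSO vehicle culture; independent triplicates, mean ± SD.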
# Hs68 = test: Cytotoxicity against human HS68 cells up to 100 ug/ml after 72 hrs by MTT assay; format: cell-based; settings: hs68, 72 h; in short: as §3
# [15] = target: T1, Tyrosinase (Mus musculus) (UniProt P11344); test: Inhibition of tyrosinase in mouse B16 cells at 10 to 20 ug/ml after 72 hrs by spectrophotometry; format: cell-based
# T1 sequence (whole entry): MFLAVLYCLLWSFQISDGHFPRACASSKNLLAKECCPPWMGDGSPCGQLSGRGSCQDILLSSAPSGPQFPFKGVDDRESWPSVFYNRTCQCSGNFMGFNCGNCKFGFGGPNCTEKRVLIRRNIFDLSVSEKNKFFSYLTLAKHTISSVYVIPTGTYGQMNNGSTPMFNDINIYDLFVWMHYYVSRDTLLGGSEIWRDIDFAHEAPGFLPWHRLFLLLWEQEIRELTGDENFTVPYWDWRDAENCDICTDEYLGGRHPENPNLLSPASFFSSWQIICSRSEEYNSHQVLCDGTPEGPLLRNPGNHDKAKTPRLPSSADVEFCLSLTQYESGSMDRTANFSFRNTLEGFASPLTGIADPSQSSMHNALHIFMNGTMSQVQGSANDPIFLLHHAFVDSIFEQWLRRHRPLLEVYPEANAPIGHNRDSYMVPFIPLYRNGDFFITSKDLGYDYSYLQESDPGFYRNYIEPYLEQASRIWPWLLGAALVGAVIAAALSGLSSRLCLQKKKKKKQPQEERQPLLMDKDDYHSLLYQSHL
# In short: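 B16 cells (1 × 10^5 cells/mL) plated ≥24 h, then α-MSH (1 µM) alone or with 10 or 20 µg/mL agent for 72 h. Lysed in 50 mM sodium phosphate pH 6.8 with 1% Triton X-100 and freeze-thawed. 100 µL of 10 mM DOPA added, 37 °C for 4 h, DOPA oxidation read at A475 against α-MSH control; independent triplicates.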
# [16] = target: T1, Tyrosinase (Mus musculus); test: Inhibition of DOPA oxidase activity of tyrosinase in mouse B16 cells at 10 to 20 ug/ml after 72 hrs by colorimetry; format: cell-based
# In short: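 B16 cells (1 × 10^5 cells/mL) plated ≥24 h, then α-MSH (1 µM) alone or with 10 or 20 µg/mL agent for 72 h. Lysed in 50 mM sodium phosphate pH 6.8 with 1% Triton X-100 and freeze-thawed. Substrate of 6.3 mM MBTH, 1.1 mM DOPA, pH 7.1 buffer with 4% DMF added. 37 °C for 4 h, A508 read against α-MSH control; independent triplicates.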
# B16 [17] = test: Antimelanogenic activity in mouse B16 cells assessed as inhibition of alpha-MSH-induced melanin formation after 72 hrs by spectrophotometry; format: functional, cell-based
# In short: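 B16 cells (1 × 10^5 cells/mL) grown 24 h, then α-MSH (1 µM) plus 10 or 20 µg/mL compound in phenol red-free DMEM for 72 h. Melanin released into the medium read at OD 405 nm and expressed as % of 0.1% DMSO vehicle control. Independent triplicate experiments, mean ± SD.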
# B16 [18] = test: Effect on nuclear morphology of mouse B16 cells at 20 ug/ml after 72 hrs by Hoechst 33342 staining in presence of alpha-MSH; format: ADME, cell-based; settings: b16, 72 h
# In short: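 B16 cells (1 × 10^5 cells/mL) given α-MSH (1 µM) alone or with 20 µg/mL compound for 72 h. Fixed in 4% paraformaldehyde, nuclei stained with 0.1 µg/mL Hoechst 33342, and viewed by inverted fluorescence microscopy (200×).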
# B16 [19] = test: Antimelanogenic activity in mouse B16 cells assessed as decrease in MCIR expression at 20 ug/ml after 72 hrs by flow cytometry assay; format: functional; settings: B16, 72 h
# In short: (§4)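 B16 cells (1 × 10^5 cells/mL) given α-MSH (1 µM) alone or with 20 µg/mL compound for 72 h. Mouse primary antibodies (1:300) 45 min at 4 °C, FITC anti-mouse IgG (1:500) 30 min at 4 °C. Read by flow cytometry against a normal mouse IgG1 isotype control; n = 3.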
# B16 [20] = test: Antimelanogenic activity in mouse B16 cells assessed as decrease in MC1R expression at 20 ug/ml after 72 hrs by Western blotting; format: functional, cell-based
# In short: (§5)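 B16 cells (1 × 10^5 cells/mL) given α-MSH (1 µM) alone as control or α-MSH plus 20 µg/mL compound, 72 h. Lysis at 4 °C for 20 min in Tris-HCl pH 7.5 buffer with 1% Triton X-100, EGTA, NaCl and PMSF. 40 µg protein run on 12.5% SDS-PAGE and transferred to nitrocellulose. Blocked in 5% skim milk. Probed with target and β-actin antibodies, HRP secondary, ECL detection.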
# B16 [21] = test: Antimelanogenic activity in mouse B16 cells assessed as decrease in MITF expression at 20 ug/ml after 72 hrs by Western blotting; format: functional, cell-based; in short: as §5
# B16 [22] = test: Antimelanogenic activity in mouse B16 cells assessed as decrease in TRP2 expression at 20 ug/ml after 72 hrs by flow cytometry assay; format: functional; settings: B16, 72 h; in short: as §4
# B16 [23] = test: Antimelanogenic activity in mouse B16 cells assessed as decrease in MITF expression at 20 ug/ml after 72 hrs by flow cytometry assay; format: functional; settings: B16, 72 h; in short: as §4
# B16 [24] = test: Antimelanogenic activity in mouse B16 cells assessed as decrease in tyrosinase expression at 20 ug/ml after 72 hrs by flow cytometry assay; format: functional; settings: B16, 72 h; in short: as §4
# B16 [25] = test: Antimelanogenic activity in mouse B16 cells assessed as decrease in TRP1 expression at 20 ug/ml after 72 hrs by flow cytometry assay; format: functional; settings: B16, 72 h; in short: as §4
# B16 [26] = test: Antimelanogenic activity in mouse B16 cells assessed as decrease in tyrosinase expression at 20 ug/ml after 72 hrs by Western blotting; format: functional, cell-based; in short: as §5
# B16 [27] = test: Antimelanogenic activity in mouse B16 cells assessed as decrease in TRP2 expression at 20 ug/ml after 72 hrs by Western blotting; format: functional, cell-based; in short: as §5
# B16 [28] = test: Antimelanogenic activity in mouse B16 cells assessed as decrease in TRP1 expression at 20 ug/ml after 72 hrs by Western blotting; format: functional, cell-based; in short: as §5
# Brain = test: Antioxidant activity in mouse brain assessed as Fe2+/ascorbate-induced lipid peroxidation up to 100 ug/ml by TBARS assay relative to control
SMILES,"response, % of control at 20 µg/mL [1]",Activity [2],Activity [3],Activity [4],Activity [5],Activity [6],EC50 [7],EC50 [8],Activity (B16 [14]),Activity (Hs68),inhibition [15],inhibition [16],also measured
Cc1c(C)c2c(c(C)c1O)CCC(C)(C(=O)O)O2 (configuration not stated) [TROLOX],81.2%,–,–,–,–,–,–,–,–,–,–,–,–
O=C(O)c1ccc(O)c(O)c1 [PROTOCATECHUIC ACID],85.1%,43%,68.4%,70.4%,74.6%,82.7%,2.1 µg/mL,4 µg/mL,Non-toxic,Non-toxic,22.2%,57.4%,Activity [9]: inactive; Activity [10]: inactive; inhibition [11]: Dose-dependent effect; Activity (Liver [12]): Dose-dependent effect; Activity (Liver [13]): Dose-dependent effect; inhibition (B16 [17]): Dose-dependent effect; Activity (B16 [18]): Non-toxic; inhibition at 20 µg/mL (B16 [19]): 21.1%; inhibition (B16 [20]): Active; inhibition (B16 [21]): Active; inhibition at 20 µg/mL (B16 [22]): 29.3%; inhibition at 20 µg/mL (B16 [23]): 46.6%; inhibition at 20 µg/mL (B16 [24]): 34.8%; inhibition at 20 µg/mL (B16 [25]): 54.6%; inhibition (B16 [26]): Active; inhibition (B16 [27]): Active; inhibition (B16 [28]): Active; MDA-TBA level relative to control (Brain): 14.9%
OC[C@H]1O[C@@H](Oc2ccc(O)cc2)[C@H](O)[C@@H](O)[C@@H]1O [ARBUTIN],–,–,–,–,–,–,–,–,Toxic,Toxic,33.1%,30.9%,–
O=C1O[C@H]([C@@H](O)CO)C(O)=C1O [ASCORBIC ACID],102%,0%,62.5%,71.3%,81.4%,87.6%,4.2 µg/mL,4.9 µg/mL,Toxic,Toxic,29.8%,41.7%,–
